ALR H2O2 inh = inhibitors of human sulfhydryl oxidase ALR; P55789; purified ALR, DTT oxidation, H2O2 HRP-luminol luminescence; inhibition, % (no concentration beside the values); 290,000 tested, 3.8% active;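 active = mean replicate inhibition above about 79%, with every replicate also reaching it, limit read from the data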
Target sequence (P55789 whole entry, looked up): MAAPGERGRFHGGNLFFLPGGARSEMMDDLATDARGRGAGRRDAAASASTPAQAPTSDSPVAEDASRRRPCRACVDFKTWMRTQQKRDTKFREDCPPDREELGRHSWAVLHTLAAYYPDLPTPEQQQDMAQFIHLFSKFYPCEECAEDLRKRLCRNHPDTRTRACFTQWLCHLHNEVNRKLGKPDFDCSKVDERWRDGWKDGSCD
M18AAP inhibitor = PfM18AAP enzyme inhibition | recombinant PfM18AAP, H-Glu-NHMec fluorogenic cleavage | inhibition, % at 7.35 µM | 290,000 tested, 1.2% active | AID 1822;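 active = inhibition above the campaign mean inhibition over all tested compounds plus 3 SD, cut at about 28% in these data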;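 note: 0% = plate median of test compound wells and 100% = 2 mM ZnCl2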
HDAC3 inhib = blocks human histone deacetylase 3; O15379; AID 2718; recombinant HDAC3, fluorogenic peptide/trypsin coupled, fluorescence; inhibition, % at 8.3 µM; 320,000 tested, 0.15% active; in the data active = inhibition above about 26%, passing the limit was not always enough
UCH37 inh = inhibitors of human deubiquitinating enzyme UCH37. Q9Y5K5. purified proteasome/UCH37, Ub-AMC cleavage fluorescence. inhibition, % (no concentration beside the values). 330,000 tested, 0.33% active. AID 588478;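 active = mean inhibition over replicate wells above about 20%, limit read from the data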;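 note: 0% = compound-free wells with enzyme and 100% = wells lacking proteasome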
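Material: Human UCH37 enzyme supplied as purified proteasome complex | Schedule: 30 min compound-proteasome preincubation then 25 min substrate reaction, room temperature | Detection: AMC fluorescence from Ub-AMC cleavage, excitation 355 nm, emission 460 nm | Benchmarks: Wells without proteasome as full block, compound-free enzyme plus substrate as uninhibited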
Rtt109 HAT inh = C. albicans Rtt109 histone acetyltransferase inhibition; Q5AAJ8; 330,000 tested, 0.16% active; AID 540336; inhibition, % at 34.9 µM; purified Rtt109/Vps75, ThioGlo CoA-SH fluorescence, 4 h;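 active = inhibition of at least 50% in every replicate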
Target sequence (Q5AAJ8 whole entry, looked up): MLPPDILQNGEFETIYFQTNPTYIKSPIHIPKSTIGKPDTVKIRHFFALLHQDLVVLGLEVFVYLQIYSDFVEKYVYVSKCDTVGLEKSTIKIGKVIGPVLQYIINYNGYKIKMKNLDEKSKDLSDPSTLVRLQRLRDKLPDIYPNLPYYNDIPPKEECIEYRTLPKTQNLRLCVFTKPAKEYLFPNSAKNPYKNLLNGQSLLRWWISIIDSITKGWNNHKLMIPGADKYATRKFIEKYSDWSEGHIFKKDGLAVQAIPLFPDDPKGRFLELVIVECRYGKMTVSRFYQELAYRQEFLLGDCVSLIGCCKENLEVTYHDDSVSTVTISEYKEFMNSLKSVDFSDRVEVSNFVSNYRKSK
FAS TE block = FAS thioesterase (human) inhibition | P49327 | recombinant FAS-TE, OMFH fluorogenic substrate, fluorescence endpoint | inhibition, % at 15 µM | 360,000 tested, 0.67% active;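 active = compounds whose normalised, plate-corrected inhibition of enzyme fluorescence in the single-dose primary screen is 50% or more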;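 note: 0% = DMSO with enzyme and 100% = substrate without enzyme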
* hit, by the source's call; ? = inconclusive; nt = not tested or not shown. A selection: hits, their analogues and other compounds. The true share with any hit is near 4.6%.

SMILES | ALR H2O2 inh | M18AAP inhibitor | HDAC3 inhib | UCH37 inh | Rtt109 HAT inh | FAS TE block
Cc1ccc(O)c(C=NNC(=O)CN2CCCC2)c1 | nt | nt | nt | -32.3 | nt | nt
COc1cc(/C=N/NC(=O)NC2CCCCC2)cc(OC)c1O | 98.9* | 29.4* | 0.6 | nt | 5.6 | -1.9
Cn1c(=O)c2c(ncn2CC(=O)Nc2nc3ccc(F)cc3s2)n(C)c1=O | 98.8* | -6.4 | -8.6 | 1.6 | -5.1 | -0.4
CCCCNC(=O)CCCCC(=O)NN=Cc1ccccc1Cl | nt | nt | nt | -0.3 | nt | nt
COc1ccc(NC(=O)CN2CCN(CC(=O)Nc3ccccc3OC)CC2)c(OC)c1 | nt | 1.6 | nt | 0.7 | 9.0 | -2.9
COc1ccccc1NC1C=CS(=O)(=O)C1 (centres undefined) | 76.3* | -11.0 | -14.7 | 1.9 | 1.0 | -4.1
COC(=O)c1ccc(COc2ccccc2C=NNS(=O)(=O)c2ccccc2)cc1 | nt | nt | nt | 0.9 | nt | nt
Cc1cnc(NC(=O)Cc2ccc(S(=O)(=O)N3CCOCC3)s2)s1 | 92.2* | nt | 2.2 | nt | 3.6 | -17.1
Cc1ccc(NC(=O)N/C=C/c2ccco2)cc1C | 86.7* | 0.8 | 12.1 | 0.6 | 14.8 | -4.0
NC(=O)SCC(=O)Nc1cccc(Cl)c1 | 99.5* | 22.4 | 39.1* | 0.6 | -14.5 | -169.3
Fc1ccccc1-c1nc(NCc2ccco2)c2ccccc2n1 | 5.3 | 3.4 | nt | 1.3 | nt | 16.7
O=C1[C@H](Cc2ccccc2)NCCCC[C@@H](c2ccc(Cl)cc2)N1Cc1ccccc1 | nt | nt | nt | -2.5 | -5.3 | 26.5
CCc1ccc(CNc2ccc3c(c2)ncn3CC)cc1 | 56.0 | 7.3 | -0.1 | -11.2 | -0.4 | -5.9
CCc1cccc(CC)c1NC(=S)NCCc1c(C)[nH]c2ccccc12 | 10.6 | -4.7 | 5.3 | 5.5 | -3.9 | 9.5
O=C(Nc1ccc(NC(=O)C2CCCCC2)nc1)c1ccccn1 | 98.5* | 2.8 | 7.0 | 2.2 | 7.4 | -1.0
O=C(NC(=S)Nc1ccc([N+](=O)[O-])cc1O)C1CCCCC1 | -11.4 | 19.1 | 2.4 | 2.9 | 6.7 | 14.3
COc1ccc(C=NNC(=O)CNC(=O)C2COc3ccccc3O2)cc1[N+](=O)[O-] (centres undefined) | nt | nt | nt | -0.6 | nt | nt
COc1ccc(CN(C)S(=O)(=O)c2nnc(NC(=O)c3cccc(OC)c3)s2)cc1 | 1.7 | 2.7 | 7.4 | -4.8 | -10.9 | 5.7
CCOC(=O)C(=O)Nc1ccc(F)cc1 | -1.0 | 5.5 | -2.6 | -0.4 | -10.6 | -6.2
CCN(CC)c1ccc(C=NNc2nc3ccccc3[nH]2)cc1 | nt | nt | nt | -34.1 | nt | nt
CC(=NNC(=O)c1sccc1C)c1cccnc1 | nt | nt | nt | 5.4 | nt | nt
Cn1c(CSc2ccccc2)c(C#N)c2ccccc21 | -2.2 | 1.7 | 3.9 | 4.8 | -16.3 | 32.1
CC(=NNC(=O)c1cc(C)oc1C)c1ccc2c(c1)OCO2 | nt | nt | nt | 2.0 | nt | nt
O=C1C2C3C=CC(C4CC34)C2C(=O)N1N=Cc1ccc(-c2cccc([N+](=O)[O-])c2)o1 (centres undefined) | nt | nt | nt | -4.7 | nt | nt
O=C(NCC1CCCO1)C(=O)NN=Cc1ccc(O)c(Cl)c1 (centres undefined) | nt | nt | nt | 17.7 | nt | nt
SMILES | ALR H2O2 inh | M18AAP inhibitor | HDAC3 inhib | UCH37 inh | Rtt109 HAT inh | FAS TE block
CN1C(=O)CC(C(=O)O)SC1=Nc1cc(Cl)c(O)c(Cl)c1 (centres undefined) | 98.6* | -3.7 | 3.8 | 1.9 | nt | -8.0
O=C(Nc1ccc(O)cc1)c1ccc(C(=O)c2ccccc2)o1 | 96.8* | 4.7 | 4.5 | 3.6 | -2.7 | -10.4
Cc1nc(=S)n(-c2ccccc2)[nH]1 | 46.6 | 2.6 | 7.6 | -0.8 | -9.4 | 0.4
COc1ccc(Cc2c(O)nc(SCC(=O)NC(C)(C)C)[nH]c2=O)cc1 | 84.4* | 3.1 | -3.9 | 5.5 | -2.7 | -5.1
NC(=NOC(=O)CCCOc1ccccc1)c1ccc([N+](=O)[O-])cc1 | nt | nt | nt | 2.4 | nt | nt
CCN(CC)c1ccc(NC(=O)c2ccc(NC(=O)C3CCCO3)cc2)c(C)c1 (centres undefined) | 99.1* | 31.0* | 5.7 | 2.7 | 3.4 | -4.2
COc1cc(/C=C(/C#N)c2ccc(F)cc2)ccc1OCc1ccc(C(=O)O)o1 | 97.5* | 2.3 | 12.7 | 2.4 | nt | -1.3
CCN(CCNC(=O)C1CCCN(S(=O)(=O)c2cnc[nH]2)C1)c1ccccc1 (centres undefined) | 97.8* | 8.2 | -0.5 | 9.4 | -3.8 | -8.0
COc1ccc(Br)cc1C=NNC(=O)CNC(=O)C1COc2ccccc2O1 (centres undefined) | nt | nt | nt | -2.5 | nt | nt
O=C(CN1CCN(Cc2ccccc2)C1=O)NCc1ccc(Cl)cc1 | 4.6 | 3.7 | 2.2 | 4.6 | 0.9 | 2.1
O=S1(=O)N=C(NN=Cc2ccccn2)c2ccccc21 | nt | nt | nt | 4.3 | nt | nt
COc1ccc(C=NNc2ccc(S(=O)(=O)Nc3ccccc3C(=O)O)cc2[N+](=O)[O-])c(OC)c1 | 43.4 | nt | 13.0 | 31.5* | ? | 48.9
CCC(c1nnnn1C1CCCC1)N1CCN(c2ccccc2)CC1 (centres undefined) | 98.6* | 2.4 | 1.6 | 3.9 | -3.4 | 2.1

Screens: PubChem, several laboratories
